{"source": "ChEMBL document CHEMBL1122008", "about": "“Lipophilic 5'-(alkyl phosphate) esters of 1-beta-D-arabinofuranosylcytosine and its N4-acyl and 2,2'-anhydro-3'-O-acyl derivatives as potential prodrugs” (1982)", "type_in_all_cases": "functional", "key": {"Mus musculus [1]": {"test_system": "Mus musculus", "test": "Antitumor activity against L1210/ara-C leukemia in mice (Percent increase in life span.) at the dose of 1000 mg/kg", "method_in_brief": "(§1)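 Same protocol as the L1210 assay, but with 10^5 kinase-deficient L1210/ara-C cells inoculated ip into male B6D2F1J mice (groups of 5–9) on day 0. Treatment begins day 1, qd×5 or q4d(2,6). %ILS = (T/C − 1)×100 using median survival times of treated and control groups. Body weight recorded days 1 and 7.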"}, "Mus musculus [2]": {"test_system": "Mus musculus", "test": "Antitumor activity against L1210 leukemia in mice (Average 7-day weight change (%)) at the dose of 1000 mg/kg", "method_in_brief": "(§2)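 Male B6D2F1J mice, groups of five to nine, inoculated ip with 10^5 L1210 cells on day 0. Drug treatment started day 1 on qd×5 or q4d(2,6) schedule. Vehicles: ara-C in sterile water; the n-butyl phosphate ester in 0.05 M pH 7.4 potassium phosphate buffer; others as suspensions in 0.4% Tween 80/0.5% low-density CMC/0.9% benzyl alcohol/0.9% saline. Mice weighed days 1 and 7; 7-day weight change given as g/mouse and %.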"}, "Mus musculus [3]": {"test_system": "Mus musculus", "test": "Antitumor activity against L1210/ara-C leukemia in mice (Average weight per mouse on day 1.) at the dose of 1000 mg/kg", "method_in_brief": "(§3)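 Male B6D2F1J mice, groups of 5–9, inoculated ip with 10^5 L1210/ara-C cells on day 0. Dosing began day 1 on a qd×5 or q4d(2,6) schedule. Ara-C was given in sterile water, the n-butyl phosphate ester in 0.05 M pH 7.4 potassium phosphate buffer, and others as suspensions in 0.4% Tween 80/0.5% CMC/0.9% benzyl alcohol/0.9% saline. Mice were weighed on days 1 and 7; 7-day change given in g and %.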"}, "Mus musculus [4]": {"test_system": "Mus musculus", "test": "Antitumor activity against L1210 leukemia in mice (Average 7-day weight change (%)) at the dose of 100 mg/kg", "method_in_brief": "as §2"}, "Mus musculus [5]": {"test_system": "Mus musculus", "test": "Antitumor activity against L1210 leukemia in mice (Percent increase in life span.) at the dose of 200 mg/kg", "method_in_brief": "(§4)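 Male B6D2F1J mice, groups of 5–9, inoculated ip with 10^5 L1210 cells on day 0. Dosing starts day 1 on a qd×5 or q4d(2,6) schedule. Vehicles are sterile water, pH 7.4 0.05 M potassium phosphate buffer, or 0.4% Tween 80/0.5% CMC/0.9% benzyl alcohol/0.9% saline. %ILS = (T/C − 1)×100 from median survival. Weights taken days 1 and 7.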"}, "Mus musculus [6]": {"test_system": "Mus musculus", "test": "Antitumor activity against L1210/ara-C leukemia in mice (Average 7-day weight change) at the dose of 200 mg/kg", "method_in_brief": "(§5)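 Male B6D2F1J mice (5–9 per group) were given 10^5 L1210/ara-C cells i.p. on day 0, with treatment from day 1 on qd×5 or q4d(2,6). Vehicles were sterile water, pH 7.4 0.05 M phosphate buffer, or a Tween 80/CMC/benzyl alcohol saline suspension. Weights were taken on days 1 and 7; change is expressed in g/mouse and as a percentage.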"}, "Mus musculus [7]": {"test_system": "Mus musculus", "test": "Antitumor activity against L1210/ara-C leukemia in mice (Percent increase in life span.) at the dose of 500 mg/kg", "method_in_brief": "as §1"}, "Mus musculus [8]": {"test_system": "Mus musculus", "test": "Antitumor activity against L1210 leukemia in mice (Average 7-day weight change) at the dose of 50 mg/kg", "method_in_brief": "as §2"}, "Mus musculus [9]": {"test_system": "Mus musculus", "test": "Antitumor activity against L1210/ara-C leukemia in mice (Percent increase in life span.) at the dose of 50 mg/kg", "method_in_brief": "as §1"}, "Mus musculus [10]": {"test_system": "Mus musculus", "test": "Antitumor activity against L1210 leukemia in mice (Percent increase in life span.) at the dose of 1000 mg/kg", "method_in_brief": "as §4"}, "Mus musculus [11]": {"test_system": "Mus musculus", "test": "Antitumor activity against L1210 leukemia in mice (Average 7-day weight change (%)) at the dose of 50 mg/kg", "method_in_brief": "as §2"}, "Mus musculus [12]": {"test_system": "Mus musculus", "test": "Antitumor activity against L1210 leukemia in mice (Percent increase in life span.) at the dose of 100 mg/kg", "method_in_brief": "as §4"}, "Mus musculus [13]": {"test_system": "Mus musculus", "test": "Antitumor activity against L1210/ara-C leukemia in mice (Average weight per mouse on day 1.) at the dose of 250 mg/kg", "method_in_brief": "as §3"}, "Mus musculus [14]": {"test_system": "Mus musculus", "test": "Antitumor activity against L1210/ara-C leukemia in mice (Average 7-day weight change (%)) at the dose of 500 mg/kg", "method_in_brief": "as §5"}, "Mus musculus [15]": {"test_system": "Mus musculus", "test": "Antitumor activity against L1210 leukemia in mice (Average 7-day weight change (%)) at the dose of 200 mg/kg", "method_in_brief": "as §2"}, "Mus musculus [16]": {"test_system": "Mus musculus", "test": "Antitumor activity against L1210 leukemia in mice (Percent increase in life span.) at the dose of 500 mg/kg", "method_in_brief": "as §4"}, "Mus musculus [17]": {"test_system": "Mus musculus", "test": "Antitumor activity against L1210 leukemia in mice (Average 7-day weight change) at the dose of 200 mg/kg", "method_in_brief": "as §2"}, "Mus musculus [18]": {"test_system": "Mus musculus", "test": "Antitumor activity against L1210 leukemia in mice (Average weight per mouse on day 1.) at the dose of 250 mg/kg", "method_in_brief": "(§6)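 Male B6D2F1J mice (5–9 per group) received 10^5 L1210 cells i.p. on day 0 and drug from day 1, given qd×5 or q4d(2,6). Vehicles were sterile water, 0.05 M potassium phosphate pH 7.4, or 0.4% Tween 80/0.5% CMC/0.9% benzyl alcohol/0.9% saline. Read-out is average body weight per mouse (g) on day 1.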"}, "Mus musculus [19]": {"test_system": "Mus musculus", "test": "Antitumor activity against L1210 leukemia in mice (Average weight per mouse on day 1.) at the dose of 200 mg/kg", "method_in_brief": "as §6"}, "Mus musculus [20]": {"test_system": "Mus musculus", "test": "Antitumor activity against L1210 leukemia in mice (Percent increase in life span.) at the dose of 50 mg/kg", "method_in_brief": "as §4"}, "Mus musculus [21]": {"test_system": "Mus musculus", "test": "Antitumor activity against L1210/ara-C leukemia in mice (Average weight per mouse on day 1.) at the dose of 500 mg/kg", "method_in_brief": "as §3"}, "Mus musculus [22]": {"test_system": "Mus musculus", "test": "Antitumor activity against L1210 leukemia in mice (Average 7-day weight change (%)) at the dose of 250 mg/kg", "method_in_brief": "as §2"}, "Mus musculus [23]": {"test_system": "Mus musculus", "test": "Antitumor activity against L1210/ara-C leukemia in mice (Average weight per mouse on day 1.) at the dose of 100 mg/kg", "method_in_brief": "as §3"}, "Mus musculus [24]": {"test_system": "Mus musculus", "test": "Antitumor activity against L1210 leukemia in mice (Average weight per mouse on day 1.) at the dose of 100 mg/kg", "method_in_brief": "as §6"}, "Mus musculus [25]": {"test_system": "Mus musculus", "test": "Antitumor activity against L1210/ara-C leukemia in mice (Average 7-day weight change) at the dose of 250 mg/kg", "method_in_brief": "as §5"}, "Mus musculus [26]": {"test_system": "Mus musculus", "test": "Antitumor activity against L1210 leukemia in mice (Percent increase in life span.) at the dose of 250 mg/kg", "method_in_brief": "as §4"}, "Mus musculus [27]": {"test_system": "Mus musculus", "test": "Antitumor activity against L1210/ara-C leukemia in mice (Average 7-day weight change) at the dose of 50 mg/kg", "method_in_brief": "as §3"}, "Mus musculus [28]": {"test_system": "Mus musculus", "test": "Antitumor activity against L1210/ara-C leukemia in mice (Percent increase in life span.) at the dose of 250 mg/kg", "method_in_brief": "as §1"}, "Mus musculus [29]": {"test_system": "Mus musculus", "test": "Antitumor activity against L1210 leukemia in mice (Average weight per mouse on day 1.) at the dose of 50 mg/kg", "method_in_brief": "as §6"}, "Mus musculus [30]": {"test_system": "Mus musculus", "test": "Antitumor activity against L1210/ara-C leukemia in mice (Average 7-day weight change (%)) at the dose of 250 mg/kg", "method_in_brief": "as §5"}, "Mus musculus [31]": {"test_system": "Mus musculus", "test": "Antitumor activity against L1210/ara-C leukemia in mice (Average 7-day weight change) at the dose of 1000 mg/kg", "method_in_brief": "as §5"}, "Mus musculus [32]": {"test_system": "Mus musculus", "test": "Antitumor activity against L1210/ara-C leukemia in mice (Average 7-day weight change) at the dose of 100 mg/kg", "method_in_brief": "as §5"}}, "data": [{"smiles": "Nc1ccn([C@@H]2O[C@H](CO)[C@@H](O)[C@@H]2O)c(=O)n1", "note": "[CYTARABINE]", "values": [{"measurement": "ILS at 1000 mg/kg", "setting": "Mus musculus [1]", "value": 0, "unit": "%"}, {"measurement": "Weight change", "setting": "Mus musculus [2]", "value": 3, "unit": "%"}, {"measurement": "Average weight", "setting": "Mus musculus [3]", "value": 22, "unit": "g mouse-1"}, {"measurement": "Weight change", "setting": "Mus musculus [4]", "value": -5, "unit": "%"}, {"measurement": "ILS at 200 mg/kg", "setting": "Mus musculus [5]", "value": 112, "unit": "%"}, {"measurement": "Weight change", "setting": "Mus musculus [6]", "value": -3.1, "unit": "g mouse-1"}, {"measurement": "ILS at 500 mg/kg", "setting": "Mus musculus [7]", "value": 12, "unit": "%"}, {"measurement": "Weight change", "setting": "Mus musculus [8]", "value": 0.2, "unit": "g mouse-1"}, {"measurement": "ILS at 50 mg/kg", "setting": "Mus musculus [9]", "value": 0, "unit": "%"}, {"measurement": "ILS at 1000 mg/kg", "setting": "Mus musculus [10]", "value": 87, "unit": "%"}, {"measurement": "Weight change", "setting": "Mus musculus [11]", "value": 0, "unit": "%"}, {"measurement": "ILS at 100 mg/kg", "setting": "Mus musculus [12]", "value": 100, "unit": "%"}, {"measurement": "Average weight", "setting": "Mus musculus [13]", "value": 19.4, "unit": "g mouse-1"}, {"measurement": "Weight change", "setting": "Mus musculus [14]", "value": 19, "unit": "%"}, {"measurement": "Weight change", "setting": "Mus musculus [15]", "value": -7, "unit": "%"}, {"measurement": "ILS at 500 mg/kg", "setting": "Mus musculus [16]", "value": 62, "unit": "%"}, {"measurement": "Weight change", "setting": "Mus musculus [17]", "value": -1.6, "unit": "g mouse-1"}, {"measurement": "Average weight", "setting": "Mus musculus [18]", "value": 21.4, "unit": "g mouse-1"}, {"measurement": "Average weight", "setting": "Mus musculus [19]", "value": 22.6, "unit": "g mouse-1"}, {"measurement": "ILS at 50 mg/kg", "setting": "Mus musculus [20]", "value": 75, "unit": "%"}, {"measurement": "Average weight", "setting": "Mus musculus [21]", "value": 20.2, "unit": "g mouse-1"}, {"measurement": "Weight change", "setting": "Mus musculus [22]", "value": 7, "unit": "%"}, {"measurement": "Average weight", "setting": "Mus musculus [23]", "value": 24, "unit": "g mouse-1"}, {"measurement": "Average weight", "setting": "Mus musculus [24]", "value": 22.4, "unit": "g mouse-1"}, {"measurement": "Weight change", "setting": "Mus musculus [25]", "value": 4, "unit": "g mouse-1"}, {"measurement": "ILS at 250 mg/kg", "setting": "Mus musculus [26]", "value": 62, "unit": "%"}, {"measurement": "Weight change", "setting": "Mus musculus [27]", "value": 0.8, "unit": "g mouse-1"}, {"measurement": "ILS at 250 mg/kg", "setting": "Mus musculus [28]", "value": 12, "unit": "%"}, {"measurement": "Average weight", "setting": "Mus musculus [29]", "value": 24, "unit": "g mouse-1"}, {"measurement": "Weight change", "setting": "Mus musculus [30]", "value": 20, "unit": "%"}, {"measurement": "Weight change", "setting": "Mus musculus [31]", "value": 2.4, "unit": "g mouse-1"}, {"measurement": "Weight change", "setting": "Mus musculus [32]", "value": -1.1, "unit": "g mouse-1"}]}]}
